# In the M2OR odorant receptor database:
# Assays:
# Conditions in all cases: stereoisomer not certain
# UniProt Q8VGL0 = target: T1, UniProt Q8VGL0
# T1 sequence (whole entry): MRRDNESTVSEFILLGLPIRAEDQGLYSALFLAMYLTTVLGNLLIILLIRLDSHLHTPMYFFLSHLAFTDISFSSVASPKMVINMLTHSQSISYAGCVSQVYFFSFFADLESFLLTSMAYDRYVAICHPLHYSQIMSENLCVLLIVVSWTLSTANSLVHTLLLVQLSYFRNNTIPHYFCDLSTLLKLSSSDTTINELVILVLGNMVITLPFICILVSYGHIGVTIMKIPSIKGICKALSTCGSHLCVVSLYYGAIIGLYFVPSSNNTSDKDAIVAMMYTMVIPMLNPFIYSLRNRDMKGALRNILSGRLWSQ
# Summary of the method: (§1)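 Transient luciferase assays in mammalian cell lines were common, though methods varied by source. The values come from published papers and their supplementary material, with extra details from the original authors when needed. Responsive refers to a measured signal the original authors judged statistically different from baseline, and non-responsive (inactive) to the remainder.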
# UniProt Q8VGU3 = target: T2, UniProt Q8VGU3
# T2 sequence (whole entry): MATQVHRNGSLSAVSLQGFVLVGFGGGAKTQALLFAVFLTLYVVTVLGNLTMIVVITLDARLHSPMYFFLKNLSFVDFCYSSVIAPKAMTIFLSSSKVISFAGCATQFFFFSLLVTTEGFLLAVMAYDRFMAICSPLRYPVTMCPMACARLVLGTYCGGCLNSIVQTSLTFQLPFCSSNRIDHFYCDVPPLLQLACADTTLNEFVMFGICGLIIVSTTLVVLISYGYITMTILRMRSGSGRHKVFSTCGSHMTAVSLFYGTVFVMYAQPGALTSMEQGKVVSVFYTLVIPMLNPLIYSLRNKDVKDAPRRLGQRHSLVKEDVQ
# Summary of the method: as §1
# UniProt Q8VGV7 = target: T3, UniProt Q8VGV7
# T3 sequence (whole entry): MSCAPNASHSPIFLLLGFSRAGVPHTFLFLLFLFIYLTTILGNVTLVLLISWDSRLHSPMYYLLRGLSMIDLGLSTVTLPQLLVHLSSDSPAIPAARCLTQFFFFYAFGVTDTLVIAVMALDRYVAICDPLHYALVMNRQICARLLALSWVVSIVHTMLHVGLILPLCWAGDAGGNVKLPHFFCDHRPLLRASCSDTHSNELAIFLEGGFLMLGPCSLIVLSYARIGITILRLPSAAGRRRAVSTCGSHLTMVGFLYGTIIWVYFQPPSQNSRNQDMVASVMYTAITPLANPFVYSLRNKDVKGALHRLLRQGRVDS
# Summary of the method: as §1
# UniProt Q8VGX3 = target: T4, UniProt Q8VGX3
# T4 sequence (whole entry): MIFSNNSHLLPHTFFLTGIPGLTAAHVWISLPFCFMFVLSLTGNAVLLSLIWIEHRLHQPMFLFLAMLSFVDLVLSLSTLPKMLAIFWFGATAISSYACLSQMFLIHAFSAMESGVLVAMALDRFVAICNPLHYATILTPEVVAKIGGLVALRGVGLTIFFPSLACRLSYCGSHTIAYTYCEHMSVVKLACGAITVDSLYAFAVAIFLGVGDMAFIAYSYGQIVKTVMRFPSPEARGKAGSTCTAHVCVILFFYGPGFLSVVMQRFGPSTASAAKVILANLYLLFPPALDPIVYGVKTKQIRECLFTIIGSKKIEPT
# Summary of the method: as §1
# UniProt Q8VGX5 = target: T5, UniProt Q8VGX5
# T5 sequence (whole entry): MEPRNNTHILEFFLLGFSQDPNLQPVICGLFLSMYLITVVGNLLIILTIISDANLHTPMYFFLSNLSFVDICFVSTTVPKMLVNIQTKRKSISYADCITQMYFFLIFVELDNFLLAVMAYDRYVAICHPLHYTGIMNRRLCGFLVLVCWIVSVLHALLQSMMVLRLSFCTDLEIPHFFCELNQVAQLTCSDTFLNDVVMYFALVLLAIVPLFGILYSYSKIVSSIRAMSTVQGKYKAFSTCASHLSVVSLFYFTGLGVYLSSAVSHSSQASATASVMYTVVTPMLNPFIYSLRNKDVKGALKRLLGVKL
# Summary of the method: as §1
# UniProt Q8VGZ2 = target: T6, UniProt Q8VGZ2
# T6 sequence (whole entry): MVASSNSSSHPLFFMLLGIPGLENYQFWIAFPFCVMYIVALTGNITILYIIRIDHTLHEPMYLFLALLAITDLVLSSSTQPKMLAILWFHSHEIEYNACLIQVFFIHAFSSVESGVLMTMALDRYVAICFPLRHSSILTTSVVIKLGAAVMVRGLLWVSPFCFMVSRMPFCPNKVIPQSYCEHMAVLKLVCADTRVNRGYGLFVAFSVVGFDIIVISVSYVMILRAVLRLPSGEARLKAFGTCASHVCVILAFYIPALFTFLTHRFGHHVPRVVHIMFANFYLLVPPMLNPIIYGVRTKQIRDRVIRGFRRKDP
# Summary of the method: as §1
# UniProt Q8VGZ7 = target: T7, UniProt Q8VGZ7
# T7 sequence (whole entry): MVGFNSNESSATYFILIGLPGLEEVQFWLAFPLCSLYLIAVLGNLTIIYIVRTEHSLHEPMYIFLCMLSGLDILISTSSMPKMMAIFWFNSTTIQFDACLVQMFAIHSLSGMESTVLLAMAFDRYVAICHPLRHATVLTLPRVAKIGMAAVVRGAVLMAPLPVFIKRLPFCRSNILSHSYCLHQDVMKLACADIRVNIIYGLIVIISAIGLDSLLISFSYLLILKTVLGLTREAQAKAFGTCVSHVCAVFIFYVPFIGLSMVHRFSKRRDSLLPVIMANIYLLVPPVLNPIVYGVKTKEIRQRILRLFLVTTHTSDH
# Summary of the method: as §1
# UniProt Q8VH16 = target: T8, UniProt Q8VH16
# T8 sequence (whole entry): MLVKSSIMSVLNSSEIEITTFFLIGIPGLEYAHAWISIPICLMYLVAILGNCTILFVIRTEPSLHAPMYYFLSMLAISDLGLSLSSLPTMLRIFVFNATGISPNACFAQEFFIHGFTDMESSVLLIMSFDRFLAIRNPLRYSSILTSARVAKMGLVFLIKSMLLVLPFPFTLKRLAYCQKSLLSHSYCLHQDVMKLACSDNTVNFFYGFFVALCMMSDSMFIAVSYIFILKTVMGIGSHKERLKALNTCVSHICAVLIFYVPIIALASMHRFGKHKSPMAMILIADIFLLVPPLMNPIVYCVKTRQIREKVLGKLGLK
# Summary of the method: as §1
# UniProt Q8VH20 = target: T9, UniProt Q8VH20
# T9 sequence (whole entry): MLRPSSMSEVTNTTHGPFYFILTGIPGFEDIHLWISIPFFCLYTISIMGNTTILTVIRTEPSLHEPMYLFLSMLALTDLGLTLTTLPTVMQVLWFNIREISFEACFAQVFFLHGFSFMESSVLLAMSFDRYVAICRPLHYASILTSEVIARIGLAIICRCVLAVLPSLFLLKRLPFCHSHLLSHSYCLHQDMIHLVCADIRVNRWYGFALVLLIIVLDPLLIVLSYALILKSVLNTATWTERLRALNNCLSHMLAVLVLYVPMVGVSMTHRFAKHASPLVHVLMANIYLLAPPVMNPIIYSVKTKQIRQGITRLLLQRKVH
# Summary of the method: as §1
# 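Further: active if original authors judged signal statistically different from baseline.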
Structure (SMILES),odorant receptor agonist call (UniProt Q8VGL0),odorant receptor agonist call (UniProt Q8VGU3),odorant receptor agonist call (UniProt Q8VGV7),odorant receptor agonist call (UniProt Q8VGX3),odorant receptor agonist call (UniProt Q8VGX5),odorant receptor agonist call (UniProt Q8VGZ2),odorant receptor agonist call (UniProt Q8VGZ7),odorant receptor agonist call (UniProt Q8VH16),odorant receptor agonist call (UniProt Q8VH20)
CCCCCCC(Br)C(=O)O (configuration not stated),inactive,inactive,inactive,inactive,inactive,inactive,inactive,inactive,active
COc1ccc(C=O)cc1,inactive,inactive,inactive,inactive,inactive,inactive,inactive,inactive,inactive
O=CC=Cc1ccccc1,inactive,inactive,inactive,inactive,inactive,inactive,inactive,inactive,inactive
